In ChEMBL document CHEMBL3352141, “Carboline- and phenothiazine-derivated heterocycles as potent SIGMA-1 protein ligands” (Eur J Med Chem, 2015):

Legend:
[1] = molecular target: Sigma non-opioid intracellular receptor 1 (Homo sapiens, UniProt Q99720); experiment: Displacement of [3H](+)-pentazocine from human sigma 1 receptor in human Jurkat cell membranes incubated for 2 hrs by liquid scintillation counting
[2] = Displacement of [3H]-DTG from human sigma 2 receptor in human Jurkat cell membranes incubated for 1 hr by liquid scintillation counting
Outline: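 Competition binding on Jurkat cell membranes (10–20 µg protein per tube) with 25 nM [3H]-DTG, plus (+)-pentazocine to saturate sigma-1 sites, across a range of test concentrations. Incubation was 1 h at room temperature in 5 mM Tris/HCl, pH 7.4. Bound ligand was separated by rapid GF/B filtration with ice-cold NaCl washes and counted by liquid scintillation. Nonspecific binding was measured under similar conditions.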

Jurkat [3] = experiment: Selectivity index, ratio of Ki for human sigma 2 receptor in human Jurkat cell membranes to Ki for human sigma 1 receptor in human Jurkat cell membranes; type: cell-based
Outline: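 The ratio divides sigma-2 Ki by sigma-1 Ki, both measured on Jurkat membranes. Sigma-2 used 25 nM [3H]-DTG with (+)-pentazocine masking, 1 h at room temperature. Sigma-1 used 15 nM [3H](+)-pentazocine, 2 h at 37 °C. Both assays ran in 5 mM Tris/HCl, pH 7.4, with filtration and scintillation read-out.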

[4] = Displacement of [3H]-DTG from rat cerebral cortex membrane sigma 2 receptor incubated for 1 hr by liquid scintillation counting; type: tissue-based
Jurkat [5] = experiment: Selectivity index, ratio of Ki for sigma 2 receptor in rat cerebral cortex membranes to Ki for human sigma 1 receptor in human Jurkat cell membranes; type: cell-based
[6] = Cytotoxicity against human SH-SY5Y cells after 72 hrs by MTT assay; type: cell-based
Outline: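 SH-SY5Y neuroblastoma cells were grown in DMEM with 2 mM L-glutamine, streptomycin, 100 IU/mL penicillin, 1 mM non-essential amino acids and 10% heat-inactivated FBS at 37 °C under 5% CO2. Cells were seeded at 2000 per well and serum-starved 24 h, then exposed to a concentration series in <0.1% DMSO. Viability was read by colorimetric MTT. IC50 is the mean of 2–3 independent experiments.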

[7] = Selectivity index, ratio of IC50 for human SH-SY5Y cells to Ki for human sigma 1 receptor in human Jurkat cell membranes

Sequence of Sigma non-opioid intracellular receptor 1 (Q99720 whole entry): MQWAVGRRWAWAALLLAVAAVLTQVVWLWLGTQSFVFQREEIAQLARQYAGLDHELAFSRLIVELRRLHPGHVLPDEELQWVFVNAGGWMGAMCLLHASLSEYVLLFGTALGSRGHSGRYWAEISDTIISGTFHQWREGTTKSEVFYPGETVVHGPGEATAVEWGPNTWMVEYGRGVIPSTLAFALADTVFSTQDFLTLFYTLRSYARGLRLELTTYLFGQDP

Structure (SMILES) | Ki [1] [nM] | Ki [4] [nM] | Ki [2] [nM] | Ratio Ki (Jurkat [3]) | Ratio Ki (Jurkat [5]) | IC50 [6] [nM] | Selectivity Index [7]
c1ccc2c(c1)CN(CCCN1c3ccccc3Oc3ccccc31)C2 | > 200 | – | 140 | < 1 | – | 11000 | <55
CN(CCCN1c2ccccc2Sc2ccccc21)Cc1ccccc1 | 28 | – | 280 | 10 | – | 17100 | 611
CN(CCCN1CCc2[nH]c3ccccc3c2C1)Cc1ccccc1 | 18 | – | 130 | 7 | – | 16900 | 939
CN(CCCn1c(=O)oc2cc3c(cc21)C(c1ccccc1)CC3=O)Cc1ccccc1 (stereo unspecified) | 72 | – | 180 | 2.5 | – | > 100000 | >1389
c1ccc2c3c([nH]c2c1)CN(CCCN1CCCC1)CC3 | > 200 | – | > 400 | – | – | 32900 | <160
c1ccc2c(c1)CN(CCCN1CCc3[nH]c4ccccc4c3C1)C2 | 72 | – | 180 | 2.5 | – | 50000 | 694
CN(CCCN1C(=O)[C@@H]2Cc3ccccc3CN2C1=O)Cc1ccccc1 | – | 496 | 496 | – | – | > 100000 | –
CN(CCCN1C(=O)[C@H]2Cc3ccccc3CN2C1=O)Cc1ccccc1 | – | 764 | 764 | – | – | 19500 | –
CN(CCCN1c2ccccc2Oc2ccccc21)Cc1ccccc1 | > 200 | – | 180 | < 1 | – | 71900 | <350
CN(CCCN1CCc2[nH]c3ccccc3c2C1)CCc1ccccc1 | 11 | – | 200 | 18 | – | 33200 | 3018
c1ccc2c(c1)CN(CCCN1c3ccccc3Sc3ccccc31)C2 | 12 | – | 94 | 8 | – | 83300 | 6942
CN(CCCn1c(=O)oc2cc3c(cc21)C(c1ccc(Cl)cc1)CC3=O)Cc1ccccc1 (stereo unspecified) | 160 | – | 50 | 0.3 | – | 5000 | 31
O=C(CCCN1CCC(O)(c2ccc(Cl)cc2)CC1)c1ccc(F)cc1 [HALOPERIDOL] | – | – | 175 | – | – | – | –
c1ccc(C2c3[nH]c4ccccc4c3CCN2CCCN2CCCC2)cc1 (stereo unspecified) | 36 | – | 310 | 9 | – | 47800 | 1328
CN(CCCN1c2ccccc2Oc2ccccc21)CCc1ccccc1 | 18 | – | 80 | 4 | – | 46900 | 2606

Further lines, with some results ahead:

Ki [1] [nM] | Ki [4] [nM] | Structure (SMILES) | Ki [2] [nM] | Ratio Ki (Jurkat [3]) | Ratio Ki (Jurkat [5]) | IC50 [6] [nM] | Selectivity Index [7]
5.3 | 416 | O=C1C2Cc3ccccc3CN2C(=O)N1CCCN1Cc2ccccc2C1 (stereo unspecified) | 416 | 103 | 78 | – | –
11 | – | c1ccc2c(c1)CN(CCCN1CCc3oc4ccccc4c3C1)C2 | 9.9 | 0.9 | – | 78900 | 7173
2 | – | CN(CCCN1CCc2oc3ccccc3c2C1)Cc1ccccc1 | < 10 | < 5 | – | 68900 | 34450
6.2 | – | CN(CCCN1CCc2c([nH]c3ccccc23)C1)Cc1ccccc1 | 15 | 2.4 | – | 19700 | 3177
2.5 | – | CN(CCCN1CCc2oc3ccccc3c2C1)CCc1ccccc1 | 78 | 31 | – | 25400 | 10160
11 | – | CN(CCCN1c2ccccc2Sc2ccccc21)CCc1ccccc1 | 310 | 28 | – | 8600 | 782
4.3 | – | CN(CCCN1CCc2c([nH]c3ccccc23)C1c1ccccc1)Cc1ccccc1 (stereo unspecified) | 100 | 23 | – | 9300 | 2163
11 | – | CN(CCCN1CCc2c([nH]c3ccccc23)C1c1ccccc1)CCc1ccccc1 (stereo unspecified) | 93 | 8 | – | 11800 | 1073
7.2 | – | CN(CCCN1CCc2c([nH]c3ccccc23)C1)CCc1ccccc1 | 91 | 13 | – | 11600 | 1611
8.4 | – | c1ccc(C2c3[nH]c4ccccc4c3CCN2CCCN2Cc3ccccc3C2)cc1 (stereo unspecified) | 110 | 13 | – | 18300 | 2179
8 | – | c1ccc2c(c1)CN(CCCN1CCc3c([nH]c4ccccc34)C1)C2 | 110 | 14 | – | 24900 | 3112
